Experimental data: ChEMBL document CHEMBL1687827, “Profiling the Aspergillus fumigatus proteome in response to caspofungin” (2011)
Calls of active or inactive are those of the source. No cut-off for these calls is given here.

Assays:
[1] = system: Aspergillus fumigatus; test: Induction of change in isocitrate dehydrogenase Idp1, putative protein level in iTRAQ-118 labelled cell wall fraction of drug-susceptible Aspergillus fumigatus KU80 delta-akuB at 0.12 ug/ml after 24 hrs in YPD medium by MS (MS/MS) analysis relative to control; type: functional
Outline: (§1)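 Conidia (1 × 10⁵/ml) grown in YPD, 37°C, 225 rpm, ± 0.12 μg/ml caspofungin; filtrate taken as secreted fraction, French-press lysate 5,000 × g pellet as cell wall/plasma membrane. Trypsin digests 8-plex iTRAQ-labelled (drug-free channels as references), pooled, 2D-chromatography, MS/MS. Median-normalized; protein ratio = median of unique-peptide ratios, log2 normalized.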

[2] = system: Aspergillus fumigatus; test: Induction of change in cobalamin-independent methionine synthase MetH/D protein level in iTRAQ-116 labelled secreted fraction of drug-resistant Aspergillus fumigatus EMFR-S678P at 0.12 ug/ml after 48 hrs in YPD medium by MS (MS/MS) analysis relative to control; type: functional
Outline: (§2)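 Conidia at 1 × 10⁵/ml were grown at 37°C, shaking at 225 rpm, in YPD with or without 0.12 μg/ml caspofungin for 24 or 48 h. The culture filtrate was kept as the secreted fraction. Mycelia were lysed by French press in HEPES/glycerol/EDTA/PMSF/DTT buffer, and the 5,000 × g pellet was washed to give CW/PM. Proteins were reduced, alkylated and trypsin-digested at 37°C overnight, then iTRAQ-labelled and run by 2D LC-MS/MS. Ratios are the median of unique-peptide ratios, median-normalized, versus the no-drug control.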

[3] = system: Aspergillus fumigatus; test: Induction of change in pyruvate decarboxylase PdcA, putative protein level in iTRAQ-118 labelled cell wall fraction of drug-susceptible Aspergillus fumigatus KU80 delta-akuB at 0.12 ug/ml after 24 hrs in YPD medium by MS (MS/MS) analysis relative to control; type: functional; outline: as §1
[4] = system: Aspergillus fumigatus; test: Induction of change in nascent polypeptide-associated complex (NAC) subunit, putative protein level in iTRAQ-116 labelled secreted fraction of drug-resistant Aspergillus fumigatus EMFR-S678P at 0.12 ug/ml after 48 hrs in YPD medium by MS (MS/MS) analysis relative to control; type: functional, organism-based; outline: as §2
[5] = system: Aspergillus fumigatus; test: Induction of change in ribosomal protein L27a gene expression in drug-susceptible Aspergillus fumigatus KU80 delta-akuB at 0.12 ug/ml after 24 hrs in YPD medium by microarray analysis relative to control; type: functional
Outline: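 Mycelia grown from 1 × 10⁵ conidia/ml in YPD at 37°C, 225 rpm, with or without 0.12 μg/ml caspofungin. Total RNA extracted, DNase-treated; 2 μg labelled per TIGR SOP M007 for whole-genome array hybridization. Three independent experiments with dye flip (6 replicates); >2-fold change deemed significant.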

[6] = system: Aspergillus fumigatus; test: Induction of change in 60s ribosomal protein yl6 protein level in iTRAQ114 labelled cell wall fraction of drug-susceptible Aspergillus fumigatus KU80 delta-akuB at 0.12 ug/ml after 24 hrs in YPD medium by MS (MS/MS) analysis relative to control; type: functional
Outline: (§3)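 Conidia at 1 × 10⁵/ml grown shaking at 37°C in YPD with or without 0.12 μg/ml caspofungin; mycelia filtered at 24 or 48 h. Secreted fraction taken from the filtrate; cell wall/plasma membrane pellet recovered after French-press lysis and a 5,000 × g spin. Proteins trypsin-digested and iTRAQ-labelled, drug vs no-drug channels at each time, then 2D LC-MS/MS. Protein ratio is the median of ratios from uniquely assigned peptides after median normalization.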

[7] = system: Aspergillus fumigatus; test: Induction of change in choline oxidase (CodA), putative protein level in iTRAQ-116 labelled secreted fraction of drug-susceptible Aspergillus fumigatus KU80 delta-akuB at 0.12 ug/ml after 48 hrs in YPD medium by MS (MS/MS) analysis relative to control; type: functional; outline: as §3
[8] = system: Aspergillus fumigatus; test: Induction of change in translation elongation factor eEF-3, putative protein level in iTRAQ-118 labelled cell wall fraction of drug-susceptible Aspergillus fumigatus KU80 delta-akuB at 0.12 ug/ml after 24 hrs in YPD medium by MS (MS/MS) analysis relative to control; type: functional; outline: as §1
[9] = system: Aspergillus fumigatus; test: Induction of change in L-PSP endoribonuclease family protein (Hmf1), putative gene expression in drug-susceptible Aspergillus fumigatus KU80 delta-akuB at 0.12 ug/ml after 48 hrs in YPD medium by microarray analysis relative to control; type: functional
Outline: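 Mycelia grown in YPD ± 0.12 μg/ml caspofungin (1 × 10⁵ conidia/ml, 37°C, shaking) and harvested at 24 or 48 h. Total RNA extracted, DNase-treated and quality-checked; 2 μg labelled per TIGR SOP M007 and hybridized to whole-genome arrays. Three independent experiments with dye flip (6 replicates); drug vs untreated fold change.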

[10] = system: Aspergillus fumigatus; test: Induction of change in GNAT family acetyltransferase, putative protein level in iTRAQ-116 labelled secreted fraction of drug-resistant Aspergillus fumigatus EMFR-S678P at 0.12 ug/ml after 48 hrs in YPD medium by MS (MS/MS) analysis relative to control; type: functional; outline: as §2
[11] = system: Aspergillus fumigatus; test: Induction of change in cell wall protein PhiA protein level in iTRAQ-116 labelled secreted fraction of drug-resistant Aspergillus fumigatus EMFR-S678P at 0.12 ug/ml after 48 hrs in YPD medium by MS (MS/MS) analysis relative to control; type: functional, organism-based; outline: as §2
[12] = system: Aspergillus fumigatus; test: Induction of change in 60S ribosomal protein L10 protein level in iTRAQ-118 labelled cell wall fraction of drug-susceptible Aspergillus fumigatus KU80 delta-akuB at 0.12 ug/ml after 24 hrs in YPD medium by MS (MS/MS) analysis relative to control; type: functional; outline: as §3
[13] = system: Aspergillus fumigatus; test: Induction of change in ATP citrate lyase, subunit 1, putative protein level in iTRAQ114 labelled secreted fraction of drug-susceptible Aspergillus fumigatus KU80 delta-akuB at 0.12 ug/ml after 24 hrs in YPD medium by MS (MS/MS) analysis relative to control; type: functional; outline: as §3
[14] = system: Aspergillus fumigatus; test: Induction of change in ThiJ/PfpI family protein level in iTRAQ-118 labelled cell wall fraction of drug-resistant Aspergillus fumigatus EMFR-S678P at 0.12 ug/ml after 24 hrs in YPD medium by MS (MS/MS) analysis relative to control; type: functional; outline: as §2
[15] = system: Aspergillus fumigatus; test: Induction of change in peptidyl-prolyl cis-trans isomerase protein level in iTRAQ-118 labelled cell wall fraction of drug-resistant Aspergillus fumigatus EMFR-S678P at 0.12 ug/ml after 24 hrs in YPD medium by MS (MS/MS) analysis relative to control; type: functional; outline: as §2
[16] = system: Aspergillus fumigatus; test: Induction of change in Ribosomal protein S13p/S18e protein level in iTRAQ114 labelled cell wall fraction of drug-susceptible Aspergillus fumigatus KU80 delta-akuB at 0.12 ug/ml after 24 hrs in YPD medium by MS (MS/MS) analysis relative to control; type: functional; outline: as §3
[17] = system: Aspergillus fumigatus; test: Induction of change in tripeptidyl-peptidase (TppA), putative protein level in iTRAQ-116 labelled secreted fraction of drug-susceptible Aspergillus fumigatus KU80 delta-akuB at 0.12 ug/ml after 48 hrs in YPD medium by MS (MS/MS) analysis relative to control; type: functional; outline: as §1

CC[C@H](C)C[C@H](C)CCCCCCCCC(=O)N[C@H]1C[C@@H](O)[C@@H](NCCN)NC(=O)[C@@H]2[C@@H](O)CCN2C(=O)[C@H]([C@H](O)CCN)NC(=O)[C@H]([C@H](O)[C@@H](O)c2ccc(O)cc2)NC(=O)[C@@H]2C[C@@H](O)CN2C(=O)[C@H]([C@@H](C)O)NC1=O [CASPOFUNGIN]
fold change (FC) [1]: -2.1 | fold change (FC) [2]: -1.15 | fold change (FC) [3]: -2.3 | Activity [4]: inactive | fold change (FC) [5]: 3.6 | fold change (FC) [6]: 1.6 | fold change (FC) [7]: -2 | fold change (FC) [8]: 2.1 | fold change (FC) [9]: -2.3 | fold change (FC) [10]: -1.07 | Activity [11]: inactive | fold change (FC) [12]: 2.3 | fold change (FC) [13]: 3.2 | fold change (FC) [14]: 1.23 | fold change (FC) [15]: -1.15 | fold change (FC) [16]: 2.3 | fold change (FC) [17]: 3.2
